The subject of data set [1] is Staphylococcus aureus. Nature of the data set: Antimicrobial activity against heteroresistant glycopeptide-intermediate Staphylococcus aureus 1629 by broth microdilution method. The data set is classed as functional. In short, it runs like this: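 MICs determined by broth microdilution at ~5.5 log10 CFU/ml following CLSI guidelines.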
For orientation: Broth dilution looks for growth in wells or tubes with falling amounts of substance.

Data set [2] concerns Staphylococcus aureus. Put plainly: Antimicrobial activity against glycopeptide-intermediate Staphylococcus aureus NJ992 by broth microdilution method.
Data set [3] has as its system Staphylococcus aureus. Put plainly: microbe, parasite or virus in culture. Conditions: 494.
Data set [4] concerns Staphylococcus aureus. Nature of the data set: microbe, parasite or virus in culture. Conditions: 1199.
Data set [5] is described as follows: Cmax in in vitro pharmacokinetic/pharmacodynamic model at 300 mg for every 8 hrs.
The nature of data set [6]: AUC (0 to 24 hrs) in in vitro pharmacokinetic/pharmacodynamic model at 300 mg for every 8 hrs.
The nature of data set [7]: AUC (0 to 24 hrs) in in vitro pharmacokinetic/pharmacodynamic model at 10 mg/kg for every 12 hrs. The data set is classed as ADME, organism-based. The arrangement: time < 24 hr, dose 10 mg/kg. Conditions: in the assay text read “every 24 hrs” for “every 12 hrs”. A digest of the protocol:
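Central compartment (250 ml glass in vitro PK/PD model holding simulated endocardial vegetations) sampled via injection port at 1, 4, 8, 24, 32, 48, 72 and 96 h. Drug levels measured by agar-well bioassay with Micrococcus luteus ATCC 9341 (zone sizes after 18–24 h at 35°C). Peak, half-life and AUC derived by trapezoidal method. Models run in duplicate; mean ± SD.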

The test system of data set [8] is Staphylococcus aureus. Nature of the data set: Antibacterial activity against methicillin-susceptible Staphylococcus aureus 1199 assessed as bacterial load per gram in in vitro pharmacokinetic/pharmacodynamic model at 10 mg/kg administered daily after 96 hrs. The data set is classed as functional. A digest of the protocol: (§1)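 250-ml in vitro PK/PD model holding simulated endocardial vegetations, inoculum ~9 log10 CFU/g. Regimens simulated over 96 h: telavancin 10 mg/kg daily (peak 87.5 μg/ml, t½ 8 h) or vancomycin 1 g every 12 h (trough 10 μg/ml, t½ 6 h). Two SEVs per model removed at 0–96 h, homogenized, diluted and plated on TSA at 35°C for 18–24 h. Detection limit 2 log10 CFU/g; models in duplicate.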

In data set [9] the test system is Staphylococcus aureus. Nature of the data set: Antibacterial activity against heteroresistant glycopeptide-intermediate Staphylococcus aureus 1629 assessed as bacterial load per gram in in vitro pharmacokinetic/pharmacodynamic model at 10 mg/kg administered daily after 96 hrs. The data set is classed as functional. A digest of the protocol:
as §1

The test system of data set [10] is Staphylococcus aureus. Put plainly: Antibacterial activity against glycopeptide-intermediate Staphylococcus aureus NJ992 assessed as bacterial load per gram in in vitro pharmacokinetic/pharmacodynamic model at 10 mg/kg administered daily after 96 hrs. The class given is functional.
The test system of data set [11] is Staphylococcus aureus. Nature of the data set: Antibacterial activity against heteroresistant glycopeptide-intermediate Staphylococcus aureus 1629 assessed as decrease in bacterial load in in vitro pharmacokinetic/pharmacodynamic model at 10 mg/kg administered daily after 64 hrs. The data set is classed as functional, organism-based. On the set-up: dose 10 mg/kg. A digest of the protocol:
as §1

The test system of data set [12] is Staphylococcus aureus. Put plainly: Antibacterial activity against glycopeptide-intermediate Staphylococcus aureus NJ992 assessed as decrease in bacterial load in in vitro pharmacokinetic/pharmacodynamic model at 10 mg/kg administered daily after 62 hrs. The data set is classed as functional, organism-based. On the set-up: dose 10 mg/kg. A digest of the protocol: as §1

The subject of data set [13] is Staphylococcus aureus. Nature of the data set: Antibacterial activity against methicillin-resistant Staphylococcus aureus 494 assessed as decrease in bacterial load in in vitro pharmacokinetic/pharmacodynamic model at 1 g for every 12 hrs administered daily after 96 hrs. The class given is functional, organism-based. In short, it runs like this: as §1
The subject of data set [14] is Staphylococcus aureus. Nature of the data set: Antibacterial activity against methicillin-susceptible Staphylococcus aureus 1199 assessed as decrease in bacterial load in in vitro pharmacokinetic/pharmacodynamic model at 1 g for every 12 hrs administered daily after 96 hrs. The class given is functional, organism-based. In short, it runs like this:
as §1

Data set [15] relates to Staphylococcus aureus. Put plainly: Antibacterial activity against heteroresistant glycopeptide-intermediate Staphylococcus aureus 1629 assessed as decrease in bacterial load in in vitro pharmacokinetic/pharmacodynamic model at 1 g for every 12 hrs administered daily after 96 hrs. The data set is classed as functional, organism-based. In short, it runs like this:
as §1

The subject of data set [16] is Staphylococcus aureus. Nature of the data set: Antibacterial activity against glycopeptide-intermediate Staphylococcus aureus NJ992 assessed as decrease in bacterial load in in vitro pharmacokinetic/pharmacodynamic model at 1 g for every 12 hrs administered daily after 96 hrs. The data set is classed as functional, organism-based. In short, it runs like this: as §1

Data set [17] can be described thus: Cmax in in vitro pharmacokinetic/pharmacodynamic model at 1 g for every 12 hrs. The data set is classed as ADME. On the set-up: dose 1 g. A digest of the protocol: (§2)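 Drugs given as boluses into the central compartment of a 250-ml glass in vitro PK/PD model over 96 h. Samples taken via the injection port at 1, 4, 8, 24, 32, 48, 72 and 96 h. […] Half-life, peak and AUC derived by the trapezoidal method. Models run in duplicate; mean ± SD.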

Data set [18] in a line: Half life in in vitro pharmacokinetic/pharmacodynamic model at 1 g for every 12 hrs. The class given is ADME. In short, it runs like this: as §2
Data set [19] in a line: AUC (0 to 24 hrs) in in vitro pharmacokinetic/pharmacodynamic model at 1 g for every 12 hrs. The data set is classed as ADME. The arrangement: dose 1 g, time < 24 hr. A digest of the protocol:
as §2

The nature of data set [20]: Cmax in in vitro pharmacokinetic/pharmacodynamic model at 5 mg/kg for every 24 hrs. The data set is classed as ADME, organism-based. On the set-up: dose 5 mg/kg. In short, it runs like this: as §2
Data set [21] is described as follows: Half life in in vitro pharmacokinetic/pharmacodynamic model at 5 mg/kg for every 24 hrs. The class given is ADME, organism-based. The arrangement: dose 5 mg/kg. A digest of the protocol:
as §2

A short description of data set [22]: AUC (0 to 24 hrs) in in vitro pharmacokinetic/pharmacodynamic model at 5 mg/kg for every 24 hrs. The data set is classed as ADME, organism-based. The arrangement: time < 24 hr, dose 5 mg/kg. A digest of the protocol:
as §2

From ChEMBL document CHEMBL1649505, “Activity of telavancin against Staphylococcus aureus strains with various vancomycin susceptibilities in an in vitro pharmacokinetic/pharmacodynamic model with simulated endocardial vegetations” (Antimicrob Agents Chemother, 2009) come the findings set out here.

≈ marks a conversion by molar mass, not a printed value. Calls of active or inactive are those of the source. The calls are words filed in the database; no cut-off is given here.

A word on the Cmax: it is the maximum level reached in the sampled fluid or tissue. What is called AUC is the area under the concentration-time curve, a measure of exposure. A low value points to less exposure. By half-life is commonly meant how long it takes for the measured level to halve. A lower half-life goes with fast loss.

In the case of `CO[C@H]1/C=C/O[C@@]2(C)Oc3c(C)c(O)c4c(O)c(c(/C=N/N5CCN(C)CC5)c(O)c4c3C2=O)NC(=O)/C(C)=C\C=C\[C@H](C)[C@H](O)[C@@H](C)[C@@H](O)[C@@H](C)[C@H](OC(C)=O)[C@@H]1C` [RIFAMPIN], the MIC with Staphylococcus aureus [1] came to 0.004 µg/mL (≈ 0.00486 µM); in the data set on Staphylococcus aureus [2], 2050 µg/mL (≈ 2490 µM); with Staphylococcus aureus [3] it was 0.004 µg/mL (≈ 0.00486 µM); in the data set with Staphylococcus aureus [4], 0.004 µg/mL (≈ 0.00486 µM). For the same compound, in [5], the highest level (Cmax) was 4900 ng/mL. This compound gave an AUC at 24 h in [6] of 64.4 µg·h/mL.

In the data set on Staphylococcus aureus [1], GENTAMICIN [listing 1 of 2 here] showed an MIC of 0.25 µg/mL.

With `CCCCCCCCCCNCCN[C@@]1(C)C[C@H](O[C@H]2[C@H](Oc3c4cc5cc3Oc3ccc(cc3Cl)[C@@H](O)[C@@H](NC(=O)[C@@H](CC(C)C)NC)C(=O)N[C@@H](CC(N)=O)C(=O)N[C@H]5C(=O)N[C@H]3C(=O)N[C@H](C(=O)N[C@H](C(=O)O)c5cc(O)c(CNCP(=O)(O)O)c(O)c5-c5cc3ccc5O)[C@H](O)c3ccc(c(Cl)c3)O4)O[C@H](CO)[C@@H](O)[C@@H]2O)O[C@@H](C)[C@H]1O` [TELAVANCIN], in [7], the AUC at 24 h is 969 µg·h/mL. Further, the CFU/g with Staphylococcus aureus [8] is 2.8; in the data set with Staphylococcus aureus [9], 4.2 log10 CFU/g; in the data set with Staphylococcus aureus [10], 4.1 log10 CFU/g. For the same compound, the result with Staphylococcus aureus [11] and in the data set on Staphylococcus aureus [12] was Active. In addition, the result in the data set on Staphylococcus aureus [13], in the data set with Staphylococcus aureus [14], with Staphylococcus aureus [15] and in the data set with Staphylococcus aureus [16] was inactive. Besides, the MIC is 0.125 µg/mL (≈ 0.0712 µM) with Staphylococcus aureus [1], 0.5 µg/mL (≈ 0.285 µM) in the data set on Staphylococcus aureus [2], 0.125 µg/mL (≈ 0.0712 µM) with Staphylococcus aureus [3] and 0.25 µg/mL (≈ 0.142 µM) in the data set on Staphylococcus aureus [4].

`CN[C@H](CC(C)C)C(=O)N[C@H]1C(=O)N[C@@H](CC(N)=O)C(=O)N[C@H]2C(=O)N[C@H]3C(=O)N[C@H](C(=O)N[C@H](C(=O)O)c4cc(O)cc(O)c4-c4cc3ccc4O)[C@H](O)c3ccc(c(Cl)c3)Oc3cc2cc(c3O[C@@H]2O[C@H](CO)[C@@H](O)[C@H](O)[C@H]2O[C@H]2C[C@](C)(N)[C@H](O)[C@H](C)O2)Oc2ccc(cc2Cl)[C@H]1O` [VANCOMYCIN]: in data set [17], the Cmax is 37000 ng/mL. Moreover, in data set [18], the half-life was 6.2 h. Also, in data set [19], the AUC at 24 h amounted to 391 µg·h/mL. This compound registered an MIC against Staphylococcus aureus [2] of 8 µg/mL (≈ 5.52 µM).

Take GENTAMICIN [listing 2 of 2 here]: the Cmax in data set [20] is 15800 ng/mL. This compound yielded a t1/2 in data set [21] of 3.4 h. For the same compound, in data set [22], the AUC is 63.1 µg·h/mL.
